Experimental data published in ChEMBL document CHEMBL4043099, “Synthesis and biological activity of cyclolinopeptide A analogues modified with γ4-bis(homo-phenylalanine)” (Bioorg Med Chem, 2017).
Calls of active or inactive are those of the source. The rule behind the calls is not given here. Where a SMILES comes first, the peptide text is derived from it.

Legend:
PBMC [1] = assay: Anti-inflammatory activity in human PBMC assessed as inhibition of LPS-induced TNFalpha production at 1 to 10 ug/ml after overnight incubation by immunoassay; type: functional, cell-based
How it was run: (§1)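 Diluted venous blood from a single donor (10× in RPMI-1640), 1 mL cultures, stimulated with 1 µg/mL LPS from E. coli O:111:B4. Peptides added at 1 and 10 µg/mL from DMSO stock (5 mg/200 µL) diluted in RPMI-1640. DMSO dilutions served as 100% controls. Overnight incubation, then supernatants frozen at -20 C and TNF-α measured by ELISA.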

PBMC [2] = assay: Anti-inflammatory activity in human PBMC assessed as inhibition of LPS-induced TNFalpha production at 10 ug/ml after overnight incubation by immunoassay; type: functional; how it was run: as §1
PBMC [3] = assay: Immunosuppressive activity in human PBMC assessed as inhibition of PHA-induced proliferation after 4 days by MTT assay; type: functional, cell-based
How it was run: (§2)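 PBMC (2×10^5 cells/well) in supplemented RPMI-1640, stimulated with 5 µg/mL PHA, with peptide at 1, 10 or 100 µg/mL. DMSO dilutions as control; no-PHA wells as baseline. Proliferation read by MTT after 4 days of incubation. Data given as mean OD of quadruplicate wells ± SE.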

PBMC [4] = assay: Immunosuppressive activity in human PBMC assessed as inhibition of PHA-induced cell proliferation at 10 ug/ml after 4 days by MTT assay; type: functional, cell-based; how it was run: as §2
PBMC [5] = assay: Immunosuppressive activity in human PBMC assessed as inhibition of PHA-induced cell proliferation at 1 to 100 ug/ml after 4 days by MTT assay; type: functional, cell-based; how it was run: as §2
PBMC [6] = assay: Cytotoxicity against human PBMC assessed as reduction in cell viability at 1 to 100 ug/ml after 24 hrs by MTT assay; type: cell-based
How it was run: (§3)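 Single-donor PBMC isolated on LSM, resuspended in RPMI-1640 with 10% FCS, L-glutamine, pyruvate, 2-mercaptoethanol and antibiotics. Cells plated at 3×10^5 per well and cultured 24 h with peptide at 1, 10 or 100 µg/mL. Survival read by MTT and expressed as % viable cells versus matched DMSO controls.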

PBMC [7] = assay: Cytotoxicity against human PBMC assessed as reduction in cell viability at 100 ug/ml after 24 hrs by MTT assay; type: cell-based; how it was run: as §3
HT-29 = assay: Cytotoxicity against human HT-29 cells at 12 ug/ml; type: functional, cell-based
A-431 = assay: Cytotoxicity against human A431 cells at 6 ug/ml; type: functional, cell-based

SMILES	inhibition (PBMC [2])	Activity (PBMC [3])	Activity (PBMC [4])	Activity (PBMC [5])	inhibition at 10 µg/mL (PBMC [2]) [%]	Activity (PBMC [6])	also measured
CC[C@H](C)[C@@H]1NC(=O)[C@H](CC(C)C)NC(=O)CC[C@H](Cc2ccccc2)NC(=O)CC[C@H](Cc2ccccc2)NC(=O)[C@@H]2CCCN2C(=O)[C@@H]2CCCN2C(=O)[C@H](C(C)C)NC(=O)[C@H](CC(C)C)NC(=O)[C@H]([C@@H](C)CC)NC1=O	Active	Dose-dependent effect	Active	–	–	–	inhibition (PBMC [1]): Active
CC[C@H](C)[C@@H]1NC(=O)[C@H](CC(C)C)NC(=O)CC[C@H](Cc2ccccc2)NC(=O)CC[C@@H](Cc2ccccc2)NC(=O)[C@@H]2CCCN2C(=O)[C@@H]2CCCN2C(=O)[C@H](C(C)C)NC(=O)[C@H](CC(C)C)NC(=O)[C@H]([C@@H](C)CC)NC1=O	Active	Dose-dependent effect	Active	–	–	–	–
CC[C@H](C)[C@H](N)C(=O)N[C@H](C(=O)N[C@@H](CC(C)C)C(=O)N[C@H](C(=O)N1CCC[C@H]1C(=O)N1CCC[C@H]1C(=O)N[C@H](CCC(=O)N[C@H](CCC(=O)N[C@@H](CC(C)C)C(=O)O)Cc1ccccc1)Cc1ccccc1)C(C)C)[C@@H](C)CC	–	–	–	inactive	45	Non-Toxic	–
CC[C@H](C)[C@@H]1NC(=O)[C@H](CC(C)C)NC(=O)[C@H](Cc2ccccc2)NC(=O)CC[C@@H](Cc2ccccc2)NC(=O)[C@@H]2CCCN2C(=O)[C@@H]2CCCN2C(=O)[C@H](C(C)C)NC(=O)[C@H](CC(C)C)NC(=O)[C@H]([C@@H](C)CC)NC1=O	Active	Dose-dependent effect	Active	–	–	–	Activity (PBMC [7]): Toxic
CC[C@H](C)[C@H](N)C(=O)N[C@H](C(=O)N[C@@H](CC(C)C)C(=O)N[C@H](C(=O)N1CCC[C@H]1C(=O)N1CCC[C@H]1C(=O)N[C@@H](Cc1ccccc1)C(=O)N[C@@H](CCC(=O)N[C@@H](CC(C)C)C(=O)O)Cc1ccccc1)C(C)C)[C@@H](C)CC	–	–	–	inactive	45	Non-Toxic	–
CC[C@H](C)[C@@H]1NC(=O)[C@H](CC(C)C)NC(=O)CC[C@@H](Cc2ccccc2)NC(=O)CC[C@H](Cc2ccccc2)NC(=O)[C@@H]2CCCN2C(=O)[C@@H]2CCCN2C(=O)[C@H](C(C)C)NC(=O)[C@H](CC(C)C)NC(=O)[C@H]([C@@H](C)CC)NC1=O	Active	Dose-dependent effect	Active	–	–	–	–
CC[C@H](C)[C@H](N)C(=O)N[C@H](C(=O)N[C@@H](CC(C)C)C(=O)N[C@H](C(=O)N1CCC[C@H]1C(=O)N1CCC[C@H]1C(=O)N[C@H](CCC(=O)N[C@@H](CCC(=O)N[C@@H](CC(C)C)C(=O)O)Cc1ccccc1)Cc1ccccc1)C(C)C)[C@@H](C)CC	–	–	–	inactive	45	Non-Toxic	–
CC[C@H](C)[C@@H]1NC(=O)[C@H](CC(C)C)NC(=O)CC[C@@H](Cc2ccccc2)NC(=O)[C@H](Cc2ccccc2)NC(=O)[C@@H]2CCCN2C(=O)[C@@H]2CCCN2C(=O)[C@H](C(C)C)NC(=O)[C@H](CC(C)C)NC(=O)[C@H]([C@@H](C)CC)NC1=O	Active	Dose-dependent effect	Active	–	–	–	Activity (PBMC [7]): Toxic
CC[C@H](C)[C@@H]1NC(=O)[C@H](CC(C)C)NC(=O)[C@H](Cc2ccccc2)NC(=O)[C@H](Cc2ccccc2)NC(=O)[C@@H]2CCCN2C(=O)[C@@H]2CCCN2C(=O)[C@H](C(C)C)NC(=O)[C@H](CC(C)C)NC(=O)[C@H]([C@@H](C)CC)NC1=O (cyclo(FFLIILVPP))	–	–	–	–	–	–	Activity (HT-29): inactive; Activity (A-431): inactive
CC[C@H](C)[C@@H]1NC(=O)[C@H](CC(C)C)NC(=O)CC[C@@H](Cc2ccccc2)NC(=O)CC[C@@H](Cc2ccccc2)NC(=O)[C@@H]2CCCN2C(=O)[C@@H]2CCCN2C(=O)[C@H](C(C)C)NC(=O)[C@H](CC(C)C)NC(=O)[C@H]([C@@H](C)CC)NC1=O	Active	Dose-dependent effect	Active	–	–	–	Activity (PBMC [7]): Toxic
CC[C@H](C)[C@H](N)C(=O)N[C@H](C(=O)N[C@@H](CC(C)C)C(=O)N[C@H](C(=O)N1CCC[C@H]1C(=O)N1CCC[C@H]1C(=O)N[C@@H](CCC(=O)N[C@H](CCC(=O)N[C@@H](CC(C)C)C(=O)O)Cc1ccccc1)Cc1ccccc1)C(C)C)[C@@H](C)CC	–	–	–	inactive	45	Non-Toxic	–
CC[C@H](C)[C@H](N)C(=O)N[C@H](C(=O)N[C@@H](CC(C)C)C(=O)N[C@H](C(=O)N1CCC[C@H]1C(=O)N1CCC[C@H]1C(=O)N[C@H](CCC(=O)N[C@@H](Cc1ccccc1)C(=O)N[C@@H](CC(C)C)C(=O)O)Cc1ccccc1)C(C)C)[C@@H](C)CC	–	–	–	inactive	45	Non-Toxic	–
CC[C@H](C)[C@@H]1NC(=O)[C@H](CC(C)C)NC(=O)CC[C@H](Cc2ccccc2)NC(=O)[C@H](Cc2ccccc2)NC(=O)[C@@H]2CCCN2C(=O)[C@@H]2CCCN2C(=O)[C@H](C(C)C)NC(=O)[C@H](CC(C)C)NC(=O)[C@H]([C@@H](C)CC)NC1=O	Active	Dose-dependent effect	Active	–	–	–	–
CC[C@H](C)[C@H](N)C(=O)N[C@H](C(=O)N[C@@H](CC(C)C)C(=O)N[C@H](C(=O)N1CCC[C@H]1C(=O)N1CCC[C@H]1C(=O)N[C@@H](CCC(=O)N[C@@H](CCC(=O)N[C@@H](CC(C)C)C(=O)O)Cc1ccccc1)Cc1ccccc1)C(C)C)[C@@H](C)CC	–	–	–	inactive	45	Non-Toxic	–
CC[C@H](C)[C@H](N)C(=O)N[C@H](C(=O)N[C@@H](CC(C)C)C(=O)N[C@H](C(=O)N1CCC[C@H]1C(=O)N1CCC[C@H]1C(=O)N[C@@H](CCC(=O)N[C@@H](Cc1ccccc1)C(=O)N[C@@H](CC(C)C)C(=O)O)Cc1ccccc1)C(C)C)[C@@H](C)CC	inactive	–	–	inactive	–	Non-Toxic	–
CC[C@H](C)[C@H](N)C(=O)N[C@H](C(=O)N[C@@H](CC(C)C)C(=O)N[C@H](C(=O)N1CCC[C@H]1C(=O)N1CCC[C@H]1C(=O)N[C@@H](Cc1ccccc1)C(=O)N[C@H](CCC(=O)N[C@@H](CC(C)C)C(=O)O)Cc1ccccc1)C(C)C)[C@@H](C)CC	–	–	–	inactive	45	Non-Toxic	–
